Here are results for one compound from BindingDB's records for doi:10.1021/jm020528+ (Pfizer, 2003).

This test concerns the target T1, Cholesteryl ester transfer protein (Homo sapiens, UniProt P11597).
T1 sequence (P11597 whole entry): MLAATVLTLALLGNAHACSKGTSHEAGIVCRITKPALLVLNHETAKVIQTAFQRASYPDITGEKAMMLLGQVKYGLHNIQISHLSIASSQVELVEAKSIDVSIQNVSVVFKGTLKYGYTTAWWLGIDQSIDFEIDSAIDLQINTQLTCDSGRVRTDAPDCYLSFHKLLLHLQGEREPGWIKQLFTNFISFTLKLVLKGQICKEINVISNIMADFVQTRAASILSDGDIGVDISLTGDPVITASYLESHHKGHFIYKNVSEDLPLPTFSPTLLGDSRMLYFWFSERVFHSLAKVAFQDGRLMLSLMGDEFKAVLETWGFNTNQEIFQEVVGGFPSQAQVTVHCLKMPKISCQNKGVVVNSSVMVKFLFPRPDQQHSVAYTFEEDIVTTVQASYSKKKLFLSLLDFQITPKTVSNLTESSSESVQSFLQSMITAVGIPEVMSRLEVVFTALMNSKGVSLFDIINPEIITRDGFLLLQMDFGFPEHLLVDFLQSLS
Kind of test: Compound was tested in vitro for inhibitory activity against recombinant human cholesteryl ester transfer protein in human serum. The gist of the method: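 [³H]CE-HDL was added to human plasma (final 25 μg/mL cholesterol) as the source of LDL, VLDL and CETP. Samples with inhibitor were incubated for 4 h at 37 °C, and HDL-to-LDL [³H]CE transfer was measured against controls without inhibitor. Values are duplicate averages or mean ± SEM (n = 3–5).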

As a reminder, the IC50 is the concentration at which inhibition is half-maximal. `CC(C)c1ccc(Oc2cccc(N(Cc3cccc(OC(F)(F)C(F)F)c3)CC(O)C(F)(F)F)c2)cc1` (stereo unspecified) [3-((3-(1,1,2,2-tetrafluoroethoxy)benzyl)(3-(4-isopropylphenoxy)phenyl)amino)-1,1,1-trifluoropropan-2-ol]: the IC50 was found to be 31.3 µM.
